Experimental data as given in ChEMBL document CHEMBL1141257, “Solanapyrone analogues from a Hawaiian fungicolous fungus” (J Nat Prod, 2007).
In brackets after ≈: the same amount, converted by molar mass. Activity calls are given as the source filed them. No cut-off for these calls is given here.

Legend:
[1] = system: Staphylococcus aureus; test: Antibacterial activity against Staphylococcus aureus ATCC 25923 at 50 ug/disk after 4 days; type: functional; conditions: for zone of inhibition at 50 µg/disc: ATCC 25923, 96 h, read-out: IZ
Method in brief: (§1)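 Standard agar disk diffusion assay with 50 μg loaded per disk. Zones were read after 4 days as clear zones of inhibition in mm. For S. aureus, the zone of reduced growth was also measured in mm.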

[2] = system: Candida albicans; test: Antifungal activity against Candida albicans ATCC 14053; type: functional; method in brief: as §1
[3] = system: Escherichia coli; test: […] activity against Escherichia coli ATCC 25922; type: functional, organism-based; method in brief: as §1
[4] = system: Candida albicans; test: Antifungal activity against Candida albicans ATCC 14053 at 50 ug/disk; type: functional; conditions: read-out: IZ; method in brief: as §1
[5] = system: Aspergillus flavus; test: Antifungal activity against Aspergillus flavus NRRL 6541 at 200 ug/disk after 4 days; type: functional; conditions: NRRL 6541, 96 h, read-out: IZ
Method in brief: (§2)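 Disk diffusion assay with 200 μg applied per disk; the diameter of the growth-inhibition zone was read in mm, and persistence of the zone was followed over 4 days.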

[6] = system: Fusarium verticillioides; test: Antifungal activity against Fusarium verticillioides NRRL 25457 at 200 ug/disk after 4 days; type: functional; conditions: NRRL 25457, 96 h, read-out: IZ; method in brief: as §2
[7] = system: Aspergillus flavus; test: Antifungal activity against Aspergillus flavus NRRL 6541; type: functional, organism-based
Method in brief: (§3)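 Disk diffusion assay against the fungus with 200 μg of compound per disk; zones of inhibition were read and followed over 4 days. A further evaluation reported MIC and IC50 values, with the antifungal standard run under the same protocols.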

[8] = system: Fusarium verticillioides; test: Antifungal activity against Fusarium verticillioides NRRL 25457; type: functional, organism-based; method in brief: as §3
[9] = system: Staphylococcus aureus; test: Antibacterial activity against Staphylococcus aureus ATCC 25923 assessed as zone of reduced growth at 50 ug/disk after 4 days; type: functional; conditions: ATCC 25923, 96 h, read-out: IZ; method in brief: as §1

Compound: COc1cc([C@@]2(C)[C@H]3[C@H](C=C[C@H]2C)CCC[C@@H]3C)oc(=O)c1CO
- Activity [1]: inactive
- Activity [2]: inactive
- Activity [3]: inactive

Compound: C[C@H]1CCC[C@@H]2C=C[C@H](C)[C@@](C)(C3=CC(=O)/C(=C/N)C(=O)O3)[C@H]12
- Activity [1]: inactive
- Activity [2]: inactive
- Activity [3]: inactive

Compound: CCCCC[C@@H](O)[C@H]1C(=O)O[C@H](C)[C@@H](O)/C=C/C=C/C=C/C=C/C=C(\C)[C@@H](O)C[C@H](O)C[C@H](O)C[C@H](O)C[C@H](O)C[C@H](O)C[C@@H]1O [FILIPIN]
- zone of inhibition at 50 µg/disc [4]: 23 mm

Compound: COc1cc([C@@]2(C)[C@@H]3[C@@H](C)CCC[C@@H]3C=C[C@@H]2C)oc(=O)c1C=O [SOLANAPYRONE J]
- zone of inhibition at 200 µg/disc [5]: 30 mm
- zone of inhibition at 200 µg/disc [6]: 30 mm
- MIC ([7]; Aspergillus flavus, NRRL 6541): 20 µg/mL (≈ 60.5 µM)
- IC50 ([7]; Aspergillus flavus, NRRL 6541, read-out: IC50): 8.6 µg/mL (≈ 26 µM)
- MIC ([8]; Fusarium verticillioides, NRRL 25457): 24 µg/mL (≈ 72.6 µM)
- IC50 ([8]; Fusarium verticillioides, NRRL 25457, read-out: IC50): 15 µg/mL (≈ 45.4 µM)
- zone of inhibition at 50 µg/disc [9]: 21 mm
- zone of inhibition at 50 µg/disc [1]: 17 mm
- inhibition zone (IZ) [2]: 19 mm

Compound: C[C@H]1CCC[C@@H]2C=C[C@H](C)[C@@](C)(C3=CC(=O)/C(=C\NCCO)C(=O)O3)[C@H]12 [SOLANAPYRONE K]
- zone of inhibition at 50 µg/disc [1]: 9 mm
- inhibition zone (IZ) [2]: 13 mm

Compound: NYSTATIN [listing 1 of 2 here]
- IC50 [7]: 5 µg/mL
- IC50 [8]: 3 µg/mL

Compound: NYSTATIN [listing 2 of 2 here]
- MIC [7]: 10 µg/mL
- MIC [8]: 10 µg/mL
